Screening results as filed in PubChem BioAssay.
Sampled rows, rich in hits. Any-hit rate of the full collection: about 1.6%.
TDP2 absorb: human TDP2 enzyme inhibitors, primary screen, biochemical, epi absorbance, recombinant enzyme. AID 720702, 2013. inhibition, % at 12.8 µM. T5PNP hydrolysis, p-nitrophenol absorbance 415 nm. Tyrosyl-DNA phosphodiesterase 2 (Homo sapiens), O95551. 0.34% of 370,000 active;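 active = inhibition above the mean of all tested compounds plus 3 SD, set per campaign, cut at about 25% in these data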;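 note: 0% = DMSO with enzyme and 100% = buffer with substrate but no TDP2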
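Assay system: recombinant human TDP2 / Reagent: T5PNP substrate at 5 mM, a TopII-DNA adduct mimic / Measured by: epi absorbance from released p-nitrophenol / Evaluation: % inhibition relative to enzyme-containing and enzyme-free wells / Control set: enzyme-free and DMSO wells / Replicates: each compound tested once, singlicate / Schedule: enzyme reaction with compound for 2 h at 37 °C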
UHRF1 binding: UHRF1 methylated DNA binding inhibitors, primary screen, counter-screen for MBD2 inhibitor project, biochemical, TR-FRET, human UHRF1, single concentration. AID 687016, 2013. inhibition, % at 4.4 µM. UHRF1 binding to methylated oligo. 0.75% of 370,000 active; in the data active = inhibition above about 21%;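 note: UHRF1 SRA domain binding a hemimethylated CpG hairpin DNA probe; 0% = median of test compound wells and 100% = reference inhibitor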
MBD2 inh: inhibitors of MBD2 binding to methylated DNA, primary screen, biochemical, TR-FRET, DNA-binding domain, human | MBD2 binding to methylated oligonucleotide | Methyl-CpG-binding domain protein 2 (Homo sapiens), Q9UBB5 | 0.31% of 370,000 active | inhibition, % at 4.4 µM; in the data active = inhibition above about 13%
LEDGF integ inh: blockers of LEDGF/p75-dependent integrase strand transfer – biochemical, TR-FRET, high throughput, primary screen. HIV-1 integrase (with human LEDGF/p75). TR-FRET IN-LEDGF/p75 DNA integration, Eu/Cy5. inhibition, % at 3.7 µM. 0.64% of 370,000 active;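 active = inhibition above the screen-wide mean plus 3 SD, cut at about 13% in these data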;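 note: signal is the Cy5 over europium emission ratio at 671 and 618 nm; 0% = plate median of compound wells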
IN multimer act: HIV-1 IN multimer formation enhancers, counter-screen for LEDGF/p75 integration inhibitor project, biochemical, TR-FRET | shares compounds with LEDGF integ inh | TR-FRET HIV-1 integrase multimerization | activation, % at 7.7 µM | 17% of 2,000 active; in the data active = activation above about 8.9%
TRFRET interf: TR-FRET optical interference artefacts, confirmation, artefact control for LEDGF/p75-dependent integration inhibitor project, biochemical, HIV-1 IN multimerization; 2,000 tested, under 10 active; AID 1053135, 2014; shares compounds with LEDGF integ inh; inhibition, % at 7.7 µM; TR-FRET optical interference counterscreen;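 active = inhibition above the mean over all tested compounds plus 3 SD, which no compound reached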;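 note: 0% = integrase with antibodies and DMSO and 100% = antibodies without integrase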
LEDGF integ conf: inhibitors of HIV-1 IN-LEDGF/p75 DNA integration, confirmation, biochemical, TR-FRET; shares compounds with LEDGF integ inh; TR-FRET LEDGF/p75-dependent HIV-1 integration; inhibition, % at 3.7 µM; 36% of 2,000 active; in the data active = inhibition above about 14%
* hit, by the source's call; . = not tested or not shown.

SMILES	TDP2 absorb	UHRF1 binding	MBD2 inh	LEDGF integ inh	IN multimer act	TRFRET interf	LEDGF integ conf
COc1ccc(NC(C)=O)cc1NC(=O)CSc1nnc(-c2ccncc2)n1C	-7	3	3	-3	.	.	.
CN(C)CCNC(=O)c1cccc(-c2cccc3nncn23)c1	-4	-1	-7	55*	-1	4	1
COc1ccccc1Cc1c(C2CCCCC2)nc2ccc(C)cn12	9	14	2	5	.	.	.
C=CCn1c(C)cc(C(=O)Cn2ncc(Cl)c(Cl)c2=O)c1C	0	20	7	26*	26*	-92	39*
CC1=C(C#N)C2(O)C(=O)c3ccccc3C2(O)N1 (stereo not drawn)	-12	3	4	-10	.	.	.
Cc1oc(C)c2c(=O)ccc3c(c12)OC(N)=C(C#N)C3c1ccccc1 (stereo not drawn)	-17	6	-1	15*	-2	7	8
CC(C)N1C(=O)S/C(=C\c2ccc(-c3ccc(Cl)c(C(=O)O)c3)o2)C1=O	-14	37*	0	37*	1	-4	5
C[C@@]12C(=O)N(c3cccc(Cl)c3)C(=O)N1[C@@H]1c3ccccc3OC[C@@H]1[C@H]2c1ccccc1	4	0	4	34*	1	-6	1
Clc1ccc(CN2CCN(N=Cc3c4ccccc4cc4ccccc34)CC2)cc1	1	-1	1	-1	.	.	.
Cc1ccc(Cc2c(-c3ccc(C)cc3)nc3ccc(Cl)cn23)cc1	-2	3	3	2	.	.	.
Cn1c(SCC(=O)N2CCOCC2)nnc1-c1cnccn1	8	1	1	20*	0	0	4
COC(=O)N1Cc2ccnnc2CC1c1ccccc1-c1ccccc1 (stereo not drawn)	-15	2	1	1	.	.	.
Nc1nc(COC(=O)C2CC(=O)N(Cc3ccccc3Cl)C2)nc(Nc2ccccc2)n1 (stereo not drawn)	-8	0	-2	18*	0	-1	-5
O=C(NC(Cc1ccccc1)c1nc2ccccc2[nH]1)c1cccc([N+](=O)[O-])c1 (stereo not drawn)	1	-3	-4	1	.	.	.
CCC(=O)Nc1nc2ccccc2n1Cc1ccc(Cl)cc1	-4	15	-1	15*	0	2	11
CCOC(=O)[C@]12CCCC=C1N(CCCOC)C(=O)[C@@H]2CC(=O)NCCCN1CCCC1=O	1	4	0	2	.	.	.
COCc1cc(N2CCN(C(=O)OC(C)(C)C)C[C@@H]2C)ccc1N1CC[C@H](O)C1	2	-5	-7	17*	4	-18	2
O=C(Nc1ccccc1C(=O)N1CCN(c2cccc(Cl)c2)CC1)C1=CSCCO1	7	-1	-1	81*	-1	7	0
O=C(Nc1ccc2c(c1)oc1ccc(S(=O)(=O)N3CCCC3)cc12)C1CC1	14	-6	2	24*	1	-3	-4
COc1cc(-c2nccc3cc4c(cc23)OCO4)cc(OC)c1OC	-3	1	-5	4	.	.	.
COC(=O)c1ccc(-c2ccc3c(c2)[C@]2(CCC[C@@H](OCc4ccccc4)[C@@H]2NC(=O)CCc2ccccc2)C(=O)N3Cc2ccccc2)cc1	9	-4	-5	1	.	.	.
CCCC(=O)Nc1ccc2oc(=O)ccc2c1	-1	1	2	35*	-1	4	0
O=C(c1cc(-c2cccc(O)c2)on1)N1CCCCCC1	7	-1	2	47*	0	1	-3
O=C(NC1CCCCN(Cc2ccc(Cl)cc2)C1=O)c1c(F)cccc1F (stereo not drawn)	-1	-2	2	9	.	.	.
Nc1c(Br)cc2c(c1Br)C(O)c1ccccc1-2 (stereo not drawn)	0	-2	0	26*	5	-25	0
SMILES	TDP2 absorb	UHRF1 binding	MBD2 inh	LEDGF integ inh	IN multimer act	TRFRET interf	LEDGF integ conf
COc1cc(NC(=S)NCc2cccnc2)c(OC)cc1Cl	5	-2	-1	80*	1	-4	2
CC(=O)N1c2ccccc2C(=O)NCC1C(=O)NC(C)(C)C (stereo not drawn)	6	-1	6	3	.	.	.
CCCc1nc2c(C)cc(Br)cn2c1Cc1ccsc1	11	10	2	0	.	.	.
Nn1c(SCC(=O)N2CCCCCC2)nnc1-c1ccncc1	5	2	-1	26*	1	-3	1
Cc1ccc2nc(-c3ccc(Cl)cc3)c(Cc3ccsc3)n2c1	2	15	-2	-1	.	.	.
CC(C)[C@H](N)C(=O)N[C@H](C(=O)N1CCC2CCN(Cc3ccccc3)CC21)C(C)C (stereo partly drawn)	16	9	2	9	.	.	.
Cc1cc(=O)n2[nH]c(-c3ccsc3-n3c(C)ccc3C)cc2n1	0	18	10	28*	25*	-127	50*
O=c1c(O)c(-c2ccc(O)c(O)c2)oc2cc(O)ccc12	3	0	0	79*	39*	-198	92*
Cc1c2ccccc2nc2c(F)c(NCCO)c(F)c(F)c12	13	-16	-10	14*	5	-19	3
COc1cc(F)cc(C2=CC(=O)C[C@H](c3ccc(F)cc3)C2)c1	-4	-2	-2	59*	0	-1	-4
Oc1ccc(/C=N/N=C/c2ccc(O)c(O)c2)cc1O	-17	0	2	75*	32*	-161	90*
CCN(CC)C(=O)[C@H]1C[C@H](CC(=O)NCCCN(C)C)C(=O)N2CCc3c([nH]c4cc(CCC(=O)N(C)C)ccc34)[C@]12C	-12	7	2	-6	.	.	.
COC(=O)C1CN(Cc2cn(CCC3OCCO3)nn2)CCS(=O)(=O)N1Cc1ccc(C)cc1 (stereo not drawn)	1	14	6	-2	.	.	.
CC1(C)OC(C)(C)/C(=C/Nc2ccc(O)cc2)C1=O	11	6	4	21*	45*	-158	31*
